Beta2AR agonist – agonists of human beta-2 adrenergic receptor inducing internalization. AID 504454. Am2.2-beta2AR cells, FAP receptor internalization, flow cytometry. hit rate 0.43% among 340,000. response, % (test concentration not listed);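 active means response above a set limit, near 3 SD of response in nonfluorescent compounds, cut at about 42% in these data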
EBI2 antag – blocks human EBI2 receptor beta-arrestin signaling; P32249; inhibition, % at 5 µM; hit rate 0.81% among 360,000; EBI2 beta-arrestin recruitment, luminescence, 7a,25-OHC stimulated; in the data active means inhibition above about 38%;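 further: enzyme fragment complementation signal reports receptor beta-arrestin coupling in cells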
Target sequence (P32249 whole entry, looked up, the tested form may be a part): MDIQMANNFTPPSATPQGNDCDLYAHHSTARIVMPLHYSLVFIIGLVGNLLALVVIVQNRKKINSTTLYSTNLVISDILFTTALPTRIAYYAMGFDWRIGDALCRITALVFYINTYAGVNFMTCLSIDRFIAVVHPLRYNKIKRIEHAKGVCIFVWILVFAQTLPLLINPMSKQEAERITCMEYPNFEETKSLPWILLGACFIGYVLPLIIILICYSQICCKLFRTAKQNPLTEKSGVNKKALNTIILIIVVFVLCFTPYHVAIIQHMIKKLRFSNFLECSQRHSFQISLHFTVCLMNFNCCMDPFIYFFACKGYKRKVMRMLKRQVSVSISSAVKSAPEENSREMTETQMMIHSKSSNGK
CXCR6 block – inhibitors of human CXCR6 receptor. CHO-K1 PathHunter CXCR6 beta-arrestin, luminescence. inhibition, % at 20 µM. hit rate 0.36% among 360,000. AID 602244; in the data active means inhibition above about 34%, passing the limit was not always enough;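 further: antagonist mode with CXCL16 agonist at 10 nM final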
Target sequence (O00574 whole entry, looked up): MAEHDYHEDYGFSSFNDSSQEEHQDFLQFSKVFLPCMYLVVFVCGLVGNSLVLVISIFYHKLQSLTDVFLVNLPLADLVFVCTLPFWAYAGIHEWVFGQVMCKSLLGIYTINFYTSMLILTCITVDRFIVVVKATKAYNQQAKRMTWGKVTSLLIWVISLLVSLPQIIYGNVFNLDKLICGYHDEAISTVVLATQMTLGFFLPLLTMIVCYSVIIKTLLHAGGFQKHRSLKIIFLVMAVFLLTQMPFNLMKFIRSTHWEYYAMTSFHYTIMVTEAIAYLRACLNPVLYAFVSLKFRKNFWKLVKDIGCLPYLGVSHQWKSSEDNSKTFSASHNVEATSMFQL
CCR6 antagonist – CCR6 (human) receptor antagonism; CHO-K1 CCR6 PathHunter beta-arrestin, luminescence, CCL20-stimulated; inhibition, % at 20 µM; hit rate 0.49% among 340,000; AID 493098;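 active means compounds whose inhibition of the agonist-driven luminescence signal at 20 µM reaches about 50%, limit read from the data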;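 further: cells stimulated with CCL20 at 14 nM final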
APJ antagonist – blocks the human apelin receptor APJ; P35414; CHO-K1 APJ beta-arrestin complementation, luminescence; inhibition, % at 20 µM; hit rate 0.32% among 330,000;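 active means inhibition above about 40% at 20 µM, limit read from the data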;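 further: cells challenged with 10 nM apelin-13 agonist together with compound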
APJ ag – APJ receptor agonism. P35414. CHO-K1 APJ PathHunter beta-arrestin, luminescence; 0% DMSO wells, 100% apelin. activation, % at 20 µM. hit rate 0.11% among 330,000. AID 2520;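 active means activation more than six SD over the plate average, tested at 20 µM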
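Assay system: CHO-K1 APJ beta-arrestin complementation cell line / Compound: single test compound dose, 20 µM final, 1% DMSO / Times: overnight seeding, 90 min compound at 25 °C, 1 h detection / Technique: beta-gal luminescence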
APJ antag conf – APJ receptor antagonism confirmation | hit rate 66% among 950 | APJ beta-arrestin recruitment, luminescence, antagonist mode | AID 2766 | shares compounds with APJ antagonist | inhibition, % at 20 µM; in the data active means inhibition above about 50%
Each line names hits and unclear results; the compound was inactive in the other large screens (follow-up assays come after a bar, where shown). Only some compounds are listed: those with a hit (about 1.8% of all), similar ones and a draw of the others.

COc1cccc(C(=O)NCCn2ccc3ccccc32)c1	none
COc1ccc2nc3n(c(=O)c2c1)-c1cc2ccccc2cc1C(=O)NC3Cc1ccc(O)cc1 (centres undefined)	none (no result: Beta2AR agonist, CCR6 antagonist, APJ antagonist, APJ ag)
O=C(NCCc1cnc[nH]1)c1cccs1	APJ antagonist 43 | APJ antag conf inactive
COc1ccc(C(=O)Nc2ccc(Cl)c(S(=O)(=O)Nc3ccccc3OC)c2)cc1	APJ antagonist 41 | APJ antag conf inactive
Cc1cccn2c(=O)c(/C=C(\C#N)C(=O)NCc3ccccc3)c(N3CCC(C(N)=O)CC3)nc12	APJ antagonist 40.7 | APJ antag conf inactive
COc1cc(/C=C2/C(=O)N(c3ccccc3)N=C2C)ccc1OS(=O)(=O)c1ccccc1	none (no result: Beta2AR agonist, EBI2 antag, CXCR6 block, CCR6 antagonist)
CC(C)CC(=O)NC(c1cccs1)c1ccc2cccnc2c1O (centres undefined)	none
Cc1cc(C)c2c(CN3CCCCC3)cc(=O)oc2c1	APJ antagonist 42.7 | APJ antag conf inactive
CCOc1c(C(N)=O)c(-c2ccccc2)c2c(=O)[nH]c3ccccc3n12	APJ antagonist 60 | APJ antag conf 60
O=C(O)C1=CCC(c2ccc(Cl)c(Cl)c2)N(S(=O)(=O)c2ccc(F)cc2)C1c1cccc(F)c1 (centres undefined)	none (no result: Beta2AR agonist, CXCR6 block, CCR6 antagonist, APJ antagonist, APJ ag)
CC(C)(O)[C@@H]1CC[C@@](C)(C2CC[C@]3(C)C2[C@H](O)CC2[C@@]4(C)CC[C@H](O)C(C)(C)C4[C@@H](O[C@H]4O[C@@H](CO)[C@H](O)[C@@H](O)[C@@H]4O[C@@H]4O[C@H](CO)[C@@H](O)[C@H](O)[C@H]4O)C[C@]23C)O1 (stereo in doubt)	none
CCC(C(=O)NCCc1ccccc1OC)n1nc(C)c2c(C)n(-c3ccccc3)nc2c1=O (centres undefined)	none
COc1cc(/C=C2\SC(=S)N(NC(=O)c3ccc(O)c(OC)c3)C2=O)ccc1O	CXCR6 block 43, CCR6 antagonist 57, APJ antagonist 61 | APJ antag conf 99
CCN1CCN(C(=O)C2CCC(=O)N(Cc3cccc(C(F)(F)F)c3)C2)CC1 (centres undefined)	none
O=C(c1ccccn1)N1CCCC(N2CCN(c3cccc(C(F)(F)F)c3)CC2)C1 (centres undefined)	none
COc1cc(/C=C2\SC(=S)N(N3CCOCC3)C2=O)ccc1O	CXCR6 block 40, APJ antagonist 51 | APJ antag conf 70
N#Cc1c(N)nc(SCc2ccncc2)c(C#N)c1-c1cccs1	none
COc1ccc(/C=N\NC(=O)c2ccc([N+](=O)[O-])cc2)cc1COc1c(F)c(F)cc(F)c1F	none
O=S(=O)(c1ccccc1)n1c(C(O)c2ccccn2)cc2ccccc21 (centres undefined)	none
O=C(N/N=C/c1sc(N2CCOCC2)nc1-c1ccccc1)c1ccccc1Cl	none
COc1ccc(C2=CC(=O)CC(c3ccccc3)C2)cc1 (centres undefined)	none
Cc1ccc(S(=O)(=O)N2CCOCC2)cc1NC(=O)COC(=O)C1=COCCO1	none
CC1=Nc2ccccc2/C1=C/c1sc(=N)n(-c2nccs2)c1O	APJ antagonist 46 | APJ antag conf 53
Cc1ccc(C(=O)COC(=O)CNC(=O)C(c2ccccc2)c2ccccc2)cc1[N+](=O)[O-]	CCR6 antagonist 58, APJ antagonist 64 | APJ antag conf 67
O=C(CCC(=O)OCC(=O)c1cccc([N+](=O)[O-])c1)Nc1ccccc1Cl	CCR6 antagonist 61.5, APJ antagonist 68.3 | APJ antag conf 111.7
CCNC(=S)Nc1c(C)n(C)n(-c2ccccc2)c1=O	none
CC(=O)Nc1ccc(-c2ccnc3c2CC(C)(C(=O)NCc2ccc(N(C)C)cc2)O3)cc1 (centres undefined)	none (no result: Beta2AR agonist, CCR6 antagonist, APJ antagonist, APJ ag)
N#CCCCc1cc2ccccc2cn1	none
Cc1ccc(/C=C2/NC(=O)N(Cc3ccccc3)C2=O)o1	APJ antagonist 61 | APJ antag conf inactive
COC(=O)CS(=O)(=O)c1nnc([C@H](Cc2ccccc2)NC(=O)OC(C)(C)C)o1	CXCR6 block 56, CCR6 antagonist 77, APJ antagonist 48 | APJ antag conf 73
Cc1c(C(=O)Nc2cc(F)ccc2F)sc2nc3n(c(=O)c12)CCCCC3	none
COc1cccc(N2CC(C)Cn3c2nc2c3c(=O)[nH]c(=O)n2C)c1 (centres undefined)	CXCR6 block 44, APJ antagonist 46 | APJ antag conf 79
COC(=O)CSc1nnc([C@H](Cc2ccccc2)NC(=O)OC(C)(C)C)o1	none
CCOc1ccc(NC(=O)c2cc3ccccc3cc2O)cc1	none
CCOc1cc(/C=C2\SC(=S)N(NS(=O)(=O)c3ccc(C)cc3)C2=O)ccc1O	APJ antagonist 41 | APJ antag conf 88
N#CC(C(=O)C1CCCCC1)c1nc2ccccc2[nH]1 (centres undefined)	none
O=C(NC(=S)Nc1cccc(Cl)c1N1CCCCC1)c1ccc2c(c1)OCCO2	APJ antagonist 44.5 | APJ antag conf inactive
O=C(c1ccc(F)cc1)N1CCN(c2ccccn2)CC1	none
COc1ccc(CCN2C(=O)c3ccccc3C2c2nnnn2C(C)C)cc1OC (centres undefined)	none (no result: Beta2AR agonist, CCR6 antagonist, APJ antagonist, APJ ag)
COc1ccc(-c2csc(NC(=S)NC(=O)c3cc4ccccc4o3)n2)cc1Br	APJ antagonist 45 | APJ antag conf inactive
NS(=O)(=O)c1ccc(N=Nc2c(=O)[nH]n3c(=O)c4c([nH]c23)CCCC4)cc1	APJ antagonist 45 | APJ antag conf 58
COc1ccc(NS(=O)(=O)c2ccc3ccccc3c2)c2ncccc12	APJ antagonist 66.1 | APJ antag conf 51.9
O=C(COC(=O)c1cc2ccccc2oc1=O)c1cccc([N+](=O)[O-])c1	CCR6 antagonist 51.7, APJ antagonist 48.1 | APJ antag conf 82.9
CSc1ncccc1C(=O)OCC(=O)c1ccc(S(=O)(=O)N2CCCCC2)cc1	APJ antagonist 46.0 | APJ antag conf inactive
CC1=NN(c2ccc(C)cc2)C(=O)/C1=C/c1ccc(-c2cc([N+](=O)[O-])ccc2O)o1	CXCR6 block 41.5, CCR6 antagonist 72.5, APJ antagonist 46.7 | APJ antag conf 92.5
Oc1ccccc1N=Nc1nc(-c2ccccc2)c(-c2ccccc2)[nH]1	CCR6 antagonist 70, APJ antagonist 62 | APJ antag conf 104
CC(=O)c1cccc(-c2ccnc3c2CC(C(=O)NCC2CCOCC2)O3)c1 (centres undefined)	none (no result: Beta2AR agonist, CCR6 antagonist, APJ antagonist, APJ ag)
CC(=O)c1ccc(N=Nc2ccc(N)cc2)cc1	APJ antagonist 46 | APJ antag conf inactive
CC(=O)Nc1ccc(NC(=O)CCC(=O)OCC(=O)c2cccc([N+](=O)[O-])c2)cc1	APJ antagonist 47.2 | APJ antag conf 86.4
COC(=O)C[C@@H]1C=C[C@H](NC(=O)c2cnccn2)[C@@H](CO)O1	none (no result: Beta2AR agonist, CXCR6 block, CCR6 antagonist, APJ antagonist, APJ ag)
O=C1/C(=C\c2ccc(O)c(O)c2)SC(=S)N1Cc1ccccc1	CXCR6 block 52, CCR6 antagonist 71, APJ antagonist 56 | APJ antag conf 100
COc1ccc(NC(=O)COC(=O)CCc2nc3ccccc3c(=O)[nH]2)c(OC)c1	APJ antagonist 41 | APJ antag conf inactive

Bioassay records: PubChem BioAssay, several laboratories
